From ChEMBL document CHEMBL1255494, “In vivo comparison of the pharmacodynamic targets for echinocandin drugs against Candida species” (Antimicrob Agents Chemother, 2010)
Values after ≈ are worked out from the molar mass of the structure shown.

How the values were obtained:
[1] = system: Nakaseomyces glabratus; assay: Antifungal activity against Candida glabrata 33609 after 24 hrs; format: functional; conditions: Nakaseomyces glabratus, 33609, 24 h
Method in brief: (§1)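 Broth microdilution per CLSI M27-A3 in RPMI 1640; inoculum 0.5 × 10³ to 2.5 × 10³ cells/ml, 35°C. […] Three separate occasions in duplicate, mean reported; C. krusei ATCC 6258 and C. parapsilosis ATCC 22019 as daily QC.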

[2] = Cmax in Candida albicans infected neutropenic ICR Swiss mouse at 20 mg/kg, ip; format: ADME, organism-based; set-up: dose 20 mg/kg, route intraperitoneal; conditions: ICR Swiss, in vivo
Method in brief: (§2)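 Neutropenic female ICR Swiss mice (cyclophosphamide sc at 150 mg/kg on day −4, 100 mg/kg on day −1 and day +2) infected iv via tail vein with Candida; single ip doses of 5, 20 or 80 mg/kg. Serum drawn from 3 mice per time point at eight time points and assayed by microbiologic assay (C. albicans K1) or […]. Noncompartmental analysis; AUC by trapezoidal rule.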

[3] = system: Nakaseomyces glabratus; assay: Antifungal activity against Candida glabrata 33616 after 24 hrs; format: functional; conditions: Nakaseomyces glabratus, 33616, 24 h
Method in brief: (§3)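 MICs by CLSI M27-A3 broth dilution in RPMI 1640, inoculum 0.5 × 10³ to 2.5 × 10³ cells/ml, 35°C. Read visually at 24 h as the lowest concentration giving ≥50% growth reduction versus control. Run on three occasions in duplicate and reported as the mean. C. krusei ATCC 6258 and C. parapsilosis ATCC 22019 served as QC strains.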

[4] = system: Candida parapsilosis; assay: Antifungal activity against Candida parapsilosis 20450.096 after 24 hrs; format: functional; conditions: Lodderomyces parapsilosis, 20450.096, 24 h; method in brief: as §3
[5] = Cmax in Candida albicans infected neutropenic ICR Swiss mouse at 80 mg/kg, ip; format: ADME, organism-based; set-up: dose 80 mg/kg, route intraperitoneal; conditions: ICR Swiss, in vivo; method in brief: as §2
[6] = system: Candida parapsilosis; assay: Antifungal activity against Candida parapsilosis 20477.078 after 24 hrs; format: functional; conditions: Lodderomyces parapsilosis, 20477.078, 24 h; method in brief: as §3
[7] = system: Candida parapsilosis; assay: Antifungal activity against Candida parapsilosis 20511.092 after 24 hrs; format: functional; conditions: Lodderomyces parapsilosis, 20511.092, 24 h; method in brief: as §3
[8] = system: Candida albicans; assay: Antifungal activity against Candida albicans 98-234 after 24 hrs; format: functional; conditions: 98-234, 24 h; method in brief: as §3
[9] = system: Nakaseomyces glabratus; assay: Antifungal activity against Candida glabrata 32930 after 24 hrs; format: functional; conditions: Nakaseomyces glabratus, 32930, 24 h; method in brief: as §1
[10] = system: Candida albicans; assay: Antifungal activity against Candida albicans 98-210 after 24 hrs; format: functional; conditions: 98-210, 24 h; method in brief: as §1
[11] = AUC (0 to 24 hrs) in Candida albicans infected neutropenic ICR Swiss mouse at 20 mg/kg, ip; format: ADME, organism-based; set-up: time < 24 hr, dose 20 mg/kg, route intraperitoneal; conditions: plasma; method in brief: as §2
[12] = AUC (0 to 24 hrs) in Candida albicans infected neutropenic ICR Swiss mouse at 80 mg/kg, ip; format: ADME, organism-based; set-up: time < 24 hr, dose 80 mg/kg, route intraperitoneal; conditions: plasma; method in brief: as §2
[13] = Cmax in Candida albicans infected neutropenic ICR Swiss mouse at 5 mg/kg, ip; format: ADME, organism-based; set-up: dose 5 mg/kg, route intraperitoneal; conditions: ICR Swiss, in vivo; method in brief: as §2
[14] = system: Candida parapsilosis; assay: Antifungal activity against Candida parapsilosis 20489.085 after 24 hrs; format: functional; conditions: Lodderomyces parapsilosis, 20489.085, 24 h; method in brief: as §1
[15] = system: Candida albicans; assay: Antifungal activity against Candida albicans K1 after 24 hrs; format: functional; conditions: K1, 24 h; method in brief: as §1
[16] = system: Candida albicans; assay: Fungistatic activity against Candida albicans infected in neutropenic ICR Swiss mouse after 24 hrs; format: functional
Method in brief: (§4)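 Female ICR Swiss mice, neutropenic via cyclophosphamide s.c. (150 mg/kg day −4, 100 mg/kg day −1 and day +2), infected by tail-vein injection of clinical isolates 2 h before therapy. Intraperitoneal dosing every 24 h for 4 days, 4–6 dose levels from 0.078 to 160 mg/kg, 3 mice per regimen. Kidney CFU counted at 96 h. Sigmoid dose-effect fit gives static dose and 1 log kill dose relative to burden at start of therapy.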

[17] = system: Candida orthopsilosis; assay: Antifungal activity against Candida orthopsilosis 20577.055 after 24 hrs; format: functional; conditions: Lodderomyces orthopsilosis, 20577.055, 24 h; method in brief: as §3
[18] = system: Candida albicans; assay: Antifungal activity against Candida albicans 570 after 24 hrs; format: functional; conditions: Candida albicans, 570, 24 h; method in brief: as §3
[19] = AUC (0 to 24 hrs) in Candida albicans infected neutropenic ICR Swiss mouse at 5 mg/kg, ip; format: ADME, organism-based; set-up: time < 24 hr, dose 5 mg/kg, route intraperitoneal; conditions: plasma; method in brief: as §2
[20] = system: Candida parapsilosis; assay: Antifungal activity against Candida parapsilosis 20435.057 after 24 hrs; format: functional; conditions: Lodderomyces parapsilosis, 20435.057, 24 h; method in brief: as §3
[21] = system: Candida parapsilosis; assay: Antifungal activity against Candida parapsilosis infected in ICR Swiss mouse assessed log reduction in bacterial count […]; format: functional; method in brief: as §4
[22] = system: Candida parapsilosis; assay: Antifungal activity against Candida parapsilosis 20423.072 after 24 hrs; format: functional; conditions: Lodderomyces parapsilosis, 20423.072, 24 h; method in brief: as §3
[23] = system: Candida parapsilosis; assay: Antifungal activity against Candida parapsilosis 20519.069 after 24 hrs; format: functional; conditions: Lodderomyces parapsilosis, 20519.069, 24 h; method in brief: as §3
[24] = system: Candida albicans; assay: Antifungal activity against Candida albicans infected in ICR Swiss mouse; format: functional; method in brief: as §4
[25] = system: Candida metapsilosis; assay: Antifungal activity against Candida metapsilosis 20463.02 after 24 hrs; format: functional; conditions: Lodderomyces metapsilosis, 20463.02, 24 h; method in brief: as §3
[26] = system: Candida albicans; assay: Antifungal activity against Candida albicans 98-17 after 24 hrs; format: functional; conditions: 98-17, 24 h; method in brief: as §3
[27] = system: Candida parapsilosis; assay: Antifungal activity against Candida parapsilosis 20562.03 after 24 hrs; format: functional; conditions: Lodderomyces parapsilosis, 20562.03, 24 h; method in brief: as §3
[28] = system: Nakaseomyces glabratus; assay: Antifungal activity against Candida glabrata 5592 after 24 hrs; format: functional; conditions: Nakaseomyces glabratus, 5592, 24 h; method in brief: as §1
[29] = system: Candida albicans; assay: Antifungal activity against Candida albicans 580 after 24 hrs; format: functional; conditions: Candida albicans, 580, 24 h; method in brief: as §1
[30] = system: Candida albicans; assay: Antifungal activity against Candida albicans infected in ICR Swiss mouse assessed as log reduction in bacterial count […]; format: functional; method in brief: as §4
[31] = system: Candida parapsilosis; assay: Fungistatic activity against Candida parapsilosis infected in neutropenic ICR Swiss mouse after 24 hrs; format: functional; method in brief: as §4
[32] = system: Nakaseomyces glabratus; assay: Antifungal activity against Candida glabrata 513 after 24 hrs; format: functional; conditions: Nakaseomyces glabratus, 513, 24 h; method in brief: as §1
[33] = system: Candida parapsilosis; assay: Antifungal activity against Candida parapsilosis infected in ICR Swiss mouse; format: functional; method in brief: as §4
[34] = system: Nakaseomyces glabratus; assay: Antifungal activity against Candida glabrata infected in ICR Swiss mouse; format: functional; method in brief: as §4
[35] = system: Candida parapsilosis; assay: Antifungal activity against Candida parapsilosis 20477.048 after 24 hrs; format: functional; conditions: Lodderomyces parapsilosis, 20477.048, 24 h; method in brief: as §3
[36] = system: Nakaseomyces glabratus; assay: Fungistatic activity against Candida glabrata infected in neutropenic ICR Swiss mouse after 24 hrs; format: functional; method in brief: as §4
[37] = system: Mus musculus; assay: Protein binding in Candida albicans infected neutropenic ICR Swiss mouse at 80 mg/kg, ip; format: ADME, organism-based; set-up: dose 80 mg/kg, route intraperitoneal; conditions: in vivo
[38] = system: Candida parapsilosis; assay: Antifungal activity against Candida parapsilosis 20423.078 after 24 hrs; format: functional; conditions: Lodderomyces parapsilosis, 20423.078, 24 h; method in brief: as §3
[39] = system: Candida parapsilosis; assay: Antifungal activity against Candida parapsilosis 20385.079 after 24 hrs; format: functional; conditions: Lodderomyces parapsilosis, 20385.079, 24 h; method in brief: as §3
[40] = system: Nakaseomyces glabratus; assay: Antifungal activity against Candida glabrata 34341 after 24 hrs; format: functional; conditions: Nakaseomyces glabratus, 34341, 24 h; method in brief: as §3
[41] = system: Candida parapsilosis; assay: Antifungal activity against Candida parapsilosis 20553.009 after 24 hrs; format: functional; conditions: Lodderomyces parapsilosis, 20553.009, 24 h; method in brief: as §3
[42] = system: Nakaseomyces glabratus; assay: Antifungal activity against Candida glabrata 5376 after 24 hrs; format: functional; conditions: Nakaseomyces glabratus, 5376, 24 h; method in brief: as §1
[43] = system: Nakaseomyces glabratus; assay: Antifungal activity against Candida glabrata infected in neutropenic ICR Swiss mouse assessed log reduction in bacterial count […]; format: functional; method in brief: as §4
[44] = system: Candida parapsilosis; assay: Antifungal activity against Candida parapsilosis 20557.012 after 24 hrs; format: functional; conditions: Lodderomyces parapsilosis, 20557.012, 24 h; method in brief: as §3
[45] = system: Nakaseomyces glabratus; assay: Antifungal activity against Candida glabrata 35315 after 24 hrs; format: functional; conditions: Nakaseomyces glabratus, 35315, 24 h; method in brief: as §3

## CC[C@H](C)C[C@H](C)CCCCCCCCC(=O)N[C@H]1C[C@@H](O)[C@@H](NCCN)NC(=O)[C@@H]2[C@@H](O)CCN2C(=O)[C@H]([C@H](O)CCN)NC(=O)[C@H]([C@H](O)[C@@H](O)c2ccc(O)cc2)NC(=O)[C@@H]2C[C@@H](O)CN2C(=O)[C@H]([C@@H](C)O)NC1=O [CASPOFUNGIN]
[1]
  MIC: 0.03 µg/mL (≈ 0.0274 µM)
[2]
  Cmax: 26000 ng/mL
[3]
  MIC: 0.25 µg/mL (≈ 0.229 µM)
[4]
  MIC: 0.5 µg/mL (≈ 0.457 µM)
[5]
  Cmax: 58000 ng/mL
[6]
  MIC: 0.5 µg/mL (≈ 0.457 µM)
[7]
  MIC: 0.06 µg/mL (≈ 0.0549 µM)
[8]
  MIC: 0.03 µg/mL (≈ 0.0274 µM)
[9]
  MIC: 0.03 µg/mL (≈ 0.0274 µM)
[10]
  MIC: 0.02 µg/mL (≈ 0.0183 µM)
[11]
  AUC(0-t) at 24 h: 345 µg·h/mL
[12]
  AUC(0-t) at 24 h: 667 µg·h/mL
[13]
  Cmax: 18000 ng/mL
[14]
  MIC: 0.25 µg/mL (≈ 0.229 µM)
[15]
  MIC: 0.03 µg/mL (≈ 0.0274 µM)
[16]
  Activity: 0.72 mg/kg
[17]
  MIC: 0.06 µg/mL (≈ 0.0549 µM)
[18]
  MIC: 0.12 µg/mL (≈ 0.11 µM)
[19]
  AUC(0-t) at 24 h: 164 µg·h/mL
[20]
  MIC: 0.06 µg/mL (≈ 0.0549 µM)
[21]
  Activity: 9.84 mg/kg
[22]
  MIC: 0.12 µg/mL (≈ 0.11 µM)
[23]
  MIC: 1 µg/mL (≈ 0.915 µM)
[24]
  Emax: 4.1 log10 CFU/kidneys
[24]; Candida albicans
  ED50: 8 mg/kg
[25]
  MIC: 0.06 µg/mL (≈ 0.0549 µM)
[26]
  MIC: 0.12 µg/mL (≈ 0.11 µM)
[27]
  MIC: 0.25 µg/mL (≈ 0.229 µM)
[28]
  MIC: 0.03 µg/mL (≈ 0.0274 µM)
[29]
  MIC: 0.03 µg/mL (≈ 0.0274 µM)
[30]
  Activity: 2.91 mg/kg
[31]
  Activity: 3.56 mg/kg
[32]
  MIC: 0.03 µg/mL (≈ 0.0274 µM)
[33]
  Emax: 5.5 log10 CFU/kidneys
[33]; Lodderomyces parapsilosis
  ED50: 10.4 mg/kg
[34]
  Emax: 7 log10 CFU/kidneys
[34]; Nakaseomyces glabratus
  ED50: 6.9 mg/kg
[35]
  MIC: 4 µg/mL (≈ 3.66 µM)
[36]
  Activity: 0.33 mg/kg
[37]
  Activity: 97%
[38]
  MIC: 0.25 µg/mL (≈ 0.229 µM)
[39]
  MIC: 0.5 µg/mL (≈ 0.457 µM)
[40]
  MIC: 0.25 µg/mL (≈ 0.229 µM)
[41]
  MIC: 1 µg/mL (≈ 0.915 µM)
[42]
  MIC: 0.03 µg/mL (≈ 0.0274 µM)
[43]
  Activity: 1.16 mg/kg
[44]
  MIC: 0.12 µg/mL (≈ 0.11 µM)
[45]
  MIC: 0.12 µg/mL (≈ 0.11 µM)
